{"source": "ChEMBL document CHEMBL4725371", "about": "“A Novel Redox Modulator Induces a GPX4-Mediated Cell Death That Is Dependent on Iron and Reactive Oxygen Species” (J Med Chem, 2020)", "key": {"[1]": {"assay": "Drug metabolism in mouse plasma assessed as 6-[4-[(3S,5R)-3,5-dihydroxy-4-methyl-piperazin-1-yl]anilino]quinazoline-5,8-dione formation at 500 uM measured after 0.5 hrs by LC-MS/MS analysis", "type": "ADME, cell-free", "how_it_was_run": "(§1)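 Compound (500 μM DMSO stock, 1 μL per 500 μL) was incubated in pooled mouse plasma. Samples were taken at 0.5 h and metabolites identified by LC-MS/MS.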"}, "MIA PaCa-2 [2]": {"tested_on": "MIA PaCa-2", "assay": "Synergistic inhibition of colony formation in human MIA PaCa-2 cells at 0.25 to 0.5 uM measured after 24 hrs in presence of napabucasin by crystal violet staining based assay", "type": "functional, cell-based", "settings": "dose microM 0.25-0.5, time 24.0 hrs", "how_it_was_run": "(§2)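 Colony formation in 96-well plates seeded at 300 (MIA PaCa-2) or 600 (PANC-1) cells/well. Napabucasin, As2O3 or olaparib added 1 h before test compound; drugs on cells 24 h. Plates kept until controls were 80–90% confluent (7–9 days), then stained with 0.05% crystal violet and quantified. Synergy scored by HSA and Bliss models.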"}, "MIA PaCa-2 [3]": {"tested_on": "MIA PaCa-2", "assay": "Effect on glutathione level in human MIA PaCa-2 cells at 1.5 to 6 uM measured after 2 to 4 hrs by GSH/GSSG-glo assay", "type": "functional, cell-based", "settings": "dose microM 1.5-6, time hrs 2-4", "how_it_was_run": "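GSH/GSSG-Glo luminescent assay: 15,000–20,000 MIA PaCa-2 cells per well, attached overnight, treated 2 h and 4 h. Cells were lysed with total or oxidized glutathione reagent, then luciferin generation (30 min, room temperature) and detection reagents added. Luminescence was read after 15 min. Ratio was computed from net RLU as (total − GSSG)/(GSSG/2).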"}, "MIA PaCa-2 [4]": {"tested_on": "MIA PaCa-2", "assay": "Down regulation of LRPPRC gene expression in human MIA PaCa-2 cells at 3 times IC50 measured after 4 hrs by Trizol reagent based Bru labelling based gene sequence analysis", "type": "functional, cell-based", "how_it_was_run": "(§3)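 Bru-seq: 2 × 10⁶ cells were seeded in duplicate and treated at 3 × IC50 for 4 h. Bromouridine (2 mM final) was added for the last 30 min at 37 °C. Total RNA was extracted in TRIzol. BrU-labelled RNA was captured with anti-BrdU magnetic beads, made into cDNA libraries and deep-sequenced.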"}, "PANC-1 [5]": {"tested_on": "PANC-1", "assay": "Down regulation of LRPPRC expression in human PANC-1 cells at 3 times IC50 measured after 1 to 24 hrs by proteomics analysis", "type": "functional, cell-based", "settings": "time hrs 1-24"}, "PANC-1 [6]": {"tested_on": "PANC-1", "assay": "Synergistic inhibition of colony formation in human PANC-1 cells at 0.125 to 0.5 uM measured after 24 hrs in presence of napabucasin by crystal violet staining based assay", "type": "functional, cell-based", "settings": "dose microM 0.125-0.5, time 24.0 hrs", "how_it_was_run": "as §2"}, "BXPC-3": {"tested_on": "BXPC-3", "assay": "Inhibition of colony formation in human BXPC-3 cells at 0.375 uM measured after 7 to 9 days in presence of GPX4 inhibitor RSL3 by crystal violet staining based assay", "type": "functional, cell-based", "settings": "time day 7-9", "how_it_was_run": "(§4)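 Cells seeded overnight in 96-well plates at 300 cells/well (MIA PaCa-2) or 600 cells/well (BxPC-3), in RPMI 1640 with 10% FBS. Inhibitor added 1 h before compound, then continuous exposure for 7–9 days until control wells were 80–90% confluent. Stained with 0.05% crystal violet for 30 min, imaged after overnight drying and quantified.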"}, "MIA PaCa-2 [7]": {"tested_on": "MIA PaCa-2", "assay": "Inhibition of colony formation in human MIA PaCa-2 cells at 0.4 to 0.8 uM measured after 7 to 9 days in presence of ferroptosis inhibitor ferrostatin-1 by crystal violet staining based assay", "type": "functional, cell-based", "settings": "dose microM 0.4-0.8, time day 7-9", "how_it_was_run": "as §4"}, "[8]": {"assay": "Plasma concentration in CD-1 mouse at 10 mg/kg, ip measured after 7 hrs by LC-MS/MS analysis", "type": "ADME, organism-based", "how_it_was_run": "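CD-1 mice dosed IP at 10 mg/kg or PO at 20 mg/kg, n=2 per route. Blood taken with heparinized pipettes at 0.5, 2, 4 and 7 h and spun at 15,000 rpm for 10 min. Plasma stored at −80 °C, then measured by LC-MS/MS.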"}, "MIA PaCa-2 [9]": {"tested_on": "MIA PaCa-2", "assay": "Down regulation of PNPT1 expression in human MIA PaCa-2 cells at 1.2 uM measured after 24 hrs by proteomics analysis", "type": "functional, cell-based", "how_it_was_run": "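MIA PaCa-2 cells were treated with 1.2 μM compound or DMSO for 24 h and lysed in RIPA buffer. 75 μg protein per sample was run in duplicate by TMT10plex-labelled proteomics. Abundance ratio was taken as treatment over control. Changes of at least 1.5-fold at FDR < 0.05 were scored.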"}, "MIA PaCa-2 [10]": {"tested_on": "MIA PaCa-2", "assay": "Inhibition of colony formation in human MIA PaCa-2 cells at 0.4 to 0.8 uM measured after 7 to 9 days in presence of autophagy inhibitor chloroquine by crystal violet staining based assay", "type": "functional, cell-based", "settings": "dose microM 0.4-0.8, time day 7-9", "how_it_was_run": "as §4"}, "MIA PaCa-2 [11]": {"tested_on": "MIA PaCa-2", "assay": "Inhibition of colony formation in human MIA PaCa-2 cells at 0.4 to 0.8 uM measured after 7 to 9 days in presence of iron chelator deferasirox by crystal violet staining based assay", "type": "functional, cell-based", "settings": "dose microM 0.4-0.8, time day 7-9", "how_it_was_run": "as §4"}, "MIA PaCa-2 [12]": {"tested_on": "MIA PaCa-2", "assay": "Inhibition of colony formation in human MIA PaCa-2 cells at 0.5 uM measured after 7 to 9 days in presence of iron chelator deferoxamine by crystal violet staining based assay", "type": "functional, cell-based", "settings": "time day 7-9", "how_it_was_run": "as §4"}, "MIA PaCa-2 [13]": {"tested_on": "MIA PaCa-2", "assay": "Down regulation of PNPT1 gene expression in human MIA PaCa-2 cells at 3 times IC50 measured after 4 hrs by Trizol reagent based Bru labelling based gene sequence analysis", "type": "functional, cell-based", "how_it_was_run": "as §3"}, "[14]": {"assay": "Drug metabolism in mouse plasma assessed as 5,8-dimethoxy-N-[4-(4-methylpiperazin-1-yl)phenyl]quinazolin-6-amine formation at 500 uM measured after 0.5 hrs by LC-MS/MS analysis", "type": "ADME, cell-free", "how_it_was_run": "as §1"}, "MIA PaCa-2 [15]": {"tested_on": "MIA PaCa-2", "assay": "Down regulation of LRPPRC expression in human MIA PaCa-2 cells at 3 times IC50 measured after 4 hrs by proteomics analysis", "type": "functional, cell-based"}, "[16]": {"target": "T1, Phospholipid hydroperoxide glutathione peroxidase GPX4 (Homo sapiens) (UniProt P36969)", "T1 sequence (whole entry)": "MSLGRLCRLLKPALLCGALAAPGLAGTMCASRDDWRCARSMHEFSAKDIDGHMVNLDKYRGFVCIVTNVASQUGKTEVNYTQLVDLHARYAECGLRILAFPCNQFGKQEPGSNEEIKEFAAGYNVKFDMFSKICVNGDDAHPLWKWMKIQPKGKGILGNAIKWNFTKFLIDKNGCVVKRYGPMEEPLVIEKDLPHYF", "assay": "Binding affinity to GPX4 in human PANC-1 cells assessed as protein destabilization by measuring reduction in melting temperature at 100 uM measured after 1 hr by thermal shift assay", "type": "cell-based"}, "[17]": {"target": "Signal transducer and activator of transcription 3 (Homo sapiens) (UniProt P40763)", "sequence (P40763 whole entry)": "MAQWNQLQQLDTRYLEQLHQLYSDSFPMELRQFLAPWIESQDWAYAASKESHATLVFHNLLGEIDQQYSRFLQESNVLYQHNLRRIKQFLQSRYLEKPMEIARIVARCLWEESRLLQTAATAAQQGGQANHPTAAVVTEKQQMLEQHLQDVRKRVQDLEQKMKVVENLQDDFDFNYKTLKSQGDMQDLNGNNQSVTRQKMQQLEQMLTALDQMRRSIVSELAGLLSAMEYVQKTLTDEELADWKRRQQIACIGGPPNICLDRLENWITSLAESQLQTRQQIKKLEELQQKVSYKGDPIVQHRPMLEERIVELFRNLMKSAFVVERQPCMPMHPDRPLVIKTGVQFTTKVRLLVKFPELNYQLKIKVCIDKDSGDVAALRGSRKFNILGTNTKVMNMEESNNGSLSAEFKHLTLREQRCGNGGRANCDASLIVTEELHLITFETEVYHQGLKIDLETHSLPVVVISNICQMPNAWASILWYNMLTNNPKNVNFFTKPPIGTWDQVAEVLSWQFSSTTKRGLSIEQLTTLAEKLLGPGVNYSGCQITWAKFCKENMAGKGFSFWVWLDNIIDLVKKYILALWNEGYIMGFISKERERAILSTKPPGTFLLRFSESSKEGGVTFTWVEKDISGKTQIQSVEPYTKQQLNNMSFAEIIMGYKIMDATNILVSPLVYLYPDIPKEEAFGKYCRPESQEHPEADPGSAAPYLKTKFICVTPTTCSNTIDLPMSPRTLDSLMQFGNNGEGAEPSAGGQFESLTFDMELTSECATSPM", "assay": "Inhibition of STAT3 phosphorylation in human MIA PaCa-2 cells at 1 to 1.5 uM measured after 4 hrs by Western blot analysis", "type": "cell-based", "settings": "dose microM 1-1.5, time 4.0 hrs", "how_it_was_run": "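Cells were treated 4 h at the stated concentrations and lysed in RIPA with protease and phosphatase inhibitors. 25 μg protein was resolved on 10% SDS gels, transferred to PVDF and probed for STAT3, pSTAT3, pH2AX and GAPDH. Detection used fluorescent secondary antibodies, with normalisation to loading control.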"}, "[18]": {"assay": "Drug metabolism in mouse plasma assessed as 2-amino-3-[6-[4-(4-methylpiperazin-1-yl)anilino]-5,8-dioxo-quinazolin-7-yl]sulfanyl-propanoic acid formation at 500 uM measured after 0.5 hrs by LC-MS/MS analysis", "type": "ADME, cell-free", "how_it_was_run": "as §1"}}, "note": "The source made the active and inactive calls. The rule behind the calls is not given here."}
{"smiles": "CN1CCN(c2ccc(NC3=CC(=O)c4ncncc4C3=O)cc2)CC1", "values": [{"measurement": "Drug metabolism", "setting": "[1]", "result": "Metabolite_Detected"}, {"measurement": "inhibition", "setting": "MIA PaCa-2 [2]", "result": "Active"}, {"measurement": "Activity", "setting": "MIA PaCa-2 [3]", "result": "inactive"}, {"measurement": "Activity", "setting": "MIA PaCa-2 [4]", "result": "Active"}, {"measurement": "Activity", "setting": "PANC-1 [5]", "result": "inactive"}, {"measurement": "inhibition", "setting": "PANC-1 [6]", "result": "Active"}, {"measurement": "inhibition", "setting": "BXPC-3", "result": "inactive"}, {"measurement": "inhibition", "setting": "MIA PaCa-2 [7]", "result": "Active"}, {"measurement": "concentration at 7 h", "setting": "[8]", "result": 4.5, "unit": "ng/mL"}, {"measurement": "Activity", "setting": "MIA PaCa-2 [9]", "result": "Active"}, {"measurement": "inhibition", "setting": "MIA PaCa-2 [10]", "result": "Active"}, {"measurement": "inhibition", "setting": "MIA PaCa-2 [11]", "result": "inactive"}, {"measurement": "inhibition", "setting": "MIA PaCa-2 [12]", "result": "inactive"}, {"measurement": "Activity", "setting": "MIA PaCa-2 [13]", "result": "Active"}, {"measurement": "Drug metabolism", "setting": "[14]", "result": "Metabolite_Detected"}, {"measurement": "Activity", "setting": "MIA PaCa-2 [15]", "result": "Active"}, {"measurement": "Activity", "setting": "[16]", "result": "Active"}, {"measurement": "inhibition", "setting": "[17]", "result": "Active"}, {"measurement": "Drug metabolism", "setting": "[18]", "result": "Metabolite_Detected"}]}
